From ChEMBL document CHEMBL1145385, “Functional differences in epigenetic modulators-superiority of mercaptoacetamide-based histone deacetylase inhibitors relative to hydroxamates in cortical neuron neuroprotection studies” (J Med Chem, 2007)
Calls of active or inactive are those of the source. The calls are words filed in the database; no cut-off is given here.

Experiments:
[1] = target: T1, Polyamine deacetylase HDAC10 (Homo sapiens, UniProt Q969S8); assay: Inhibition of His-tagged HDAC10 expressed in Sf9 cells by fluorescence-based assay
T1 sequence (Q969S8 whole entry): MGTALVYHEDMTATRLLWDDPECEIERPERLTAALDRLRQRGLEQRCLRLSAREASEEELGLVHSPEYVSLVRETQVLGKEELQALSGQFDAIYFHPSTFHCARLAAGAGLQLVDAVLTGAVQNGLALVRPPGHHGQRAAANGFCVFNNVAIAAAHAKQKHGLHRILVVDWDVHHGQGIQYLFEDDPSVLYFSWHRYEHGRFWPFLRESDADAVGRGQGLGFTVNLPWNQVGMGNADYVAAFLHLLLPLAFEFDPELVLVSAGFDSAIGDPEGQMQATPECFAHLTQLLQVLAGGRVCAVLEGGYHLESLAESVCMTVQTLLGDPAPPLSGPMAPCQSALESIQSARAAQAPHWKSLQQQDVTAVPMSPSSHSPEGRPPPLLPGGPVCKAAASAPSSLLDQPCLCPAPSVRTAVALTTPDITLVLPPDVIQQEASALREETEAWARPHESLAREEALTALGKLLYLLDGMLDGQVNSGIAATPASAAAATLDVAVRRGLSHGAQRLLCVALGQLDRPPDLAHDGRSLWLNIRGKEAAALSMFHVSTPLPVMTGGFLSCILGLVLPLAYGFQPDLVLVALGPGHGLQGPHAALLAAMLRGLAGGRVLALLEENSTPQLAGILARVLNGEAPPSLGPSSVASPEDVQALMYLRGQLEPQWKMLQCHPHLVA

Histone deacetylase 1 = Histone deacetylase 1 (Homo sapiens, UniProt Q13547); assay: Inhibition of His-tagged HDAC1 expressed in Sf9 cells by fluorescence-based assay
Histone deacetylase 8 = target: T2, Histone deacetylase 8 (Homo sapiens, UniProt Q9BY41); assay: Inhibition of His-tagged HDAC8 expressed in Sf9 cells by fluorescence-based assay
T2 sequence (Q9BY41 whole entry): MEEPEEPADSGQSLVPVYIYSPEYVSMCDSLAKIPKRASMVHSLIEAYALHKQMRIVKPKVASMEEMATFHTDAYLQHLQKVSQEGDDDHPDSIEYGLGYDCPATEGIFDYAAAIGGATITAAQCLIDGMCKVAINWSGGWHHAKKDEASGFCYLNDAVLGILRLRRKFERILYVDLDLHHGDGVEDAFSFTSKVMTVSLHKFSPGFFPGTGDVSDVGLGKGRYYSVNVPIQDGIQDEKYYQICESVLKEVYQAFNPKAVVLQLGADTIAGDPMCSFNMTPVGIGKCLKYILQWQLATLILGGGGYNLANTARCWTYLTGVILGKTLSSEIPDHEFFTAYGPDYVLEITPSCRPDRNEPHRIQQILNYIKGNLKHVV

[2] = target: T3, Protein deacetylase HDAC6 (Homo sapiens, UniProt Q9UBN7); assay: Inhibition of His-tagged HDAC6 expressed in Sf9 cells by fluorescence-based assay
T3 sequence (Q9UBN7 whole entry): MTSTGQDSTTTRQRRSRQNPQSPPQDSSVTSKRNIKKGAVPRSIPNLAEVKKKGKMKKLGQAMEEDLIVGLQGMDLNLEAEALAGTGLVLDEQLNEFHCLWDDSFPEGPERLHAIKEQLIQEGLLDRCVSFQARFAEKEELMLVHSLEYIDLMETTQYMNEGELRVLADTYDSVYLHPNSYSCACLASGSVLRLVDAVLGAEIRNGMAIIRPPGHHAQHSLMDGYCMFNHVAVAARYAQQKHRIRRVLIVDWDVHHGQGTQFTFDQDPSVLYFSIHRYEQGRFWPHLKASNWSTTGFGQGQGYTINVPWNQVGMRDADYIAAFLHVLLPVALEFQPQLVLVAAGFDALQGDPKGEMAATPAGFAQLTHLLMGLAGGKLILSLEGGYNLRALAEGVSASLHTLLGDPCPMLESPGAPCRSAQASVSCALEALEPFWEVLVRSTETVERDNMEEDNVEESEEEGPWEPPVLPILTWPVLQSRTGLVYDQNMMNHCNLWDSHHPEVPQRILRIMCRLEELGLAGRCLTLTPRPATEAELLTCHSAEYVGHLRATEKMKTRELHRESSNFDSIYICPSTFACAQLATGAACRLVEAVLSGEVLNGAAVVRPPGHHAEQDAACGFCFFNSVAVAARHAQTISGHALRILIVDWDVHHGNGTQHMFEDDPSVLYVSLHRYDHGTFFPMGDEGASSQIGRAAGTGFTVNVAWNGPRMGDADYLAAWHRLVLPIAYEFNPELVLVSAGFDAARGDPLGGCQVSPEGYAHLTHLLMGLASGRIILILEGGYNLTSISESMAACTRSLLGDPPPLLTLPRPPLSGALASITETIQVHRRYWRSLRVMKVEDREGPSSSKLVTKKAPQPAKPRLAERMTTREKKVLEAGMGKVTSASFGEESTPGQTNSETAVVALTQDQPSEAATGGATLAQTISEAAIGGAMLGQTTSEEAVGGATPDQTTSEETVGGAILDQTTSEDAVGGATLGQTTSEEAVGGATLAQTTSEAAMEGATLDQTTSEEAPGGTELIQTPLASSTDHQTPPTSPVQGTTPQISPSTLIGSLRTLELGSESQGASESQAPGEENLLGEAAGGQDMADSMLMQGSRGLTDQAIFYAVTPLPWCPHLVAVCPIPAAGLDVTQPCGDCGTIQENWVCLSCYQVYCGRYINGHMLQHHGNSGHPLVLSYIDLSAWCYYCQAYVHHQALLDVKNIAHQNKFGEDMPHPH

neuronal [3] = assay: Protection against HCA-induced oxidative stress Sprague-Dawley rat neuronal cells at 10 uM; type: functional, cell-based
Outline: (§1)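 Cortical neurons from E17 Sprague-Dawley rat fetuses, used 24 h after plating, in MEM with 5.5 g/L glucose, 10% fetal calf serum, 2 mM L-glutamine, 100 µM cystine; 5 mM HCA (pH 7.5) added together with compound (10 µM unless stated); viability after 48 h by MTT and calcein-AM/ethidium homodimer-1 staining; mean ± SE of four replicates.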

Primary neuron = assay: Increase in histone H4 acetylation in Sprague-Dawley rat neurons at 50 uM after 8 hrs; type: functional
Outline: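 Rat primary cortical neurons (fetal Sprague-Dawley, E17) treated 8 h; histones acid-extracted (0.4 N H2SO4) from nuclei, TCA-precipitated, run on 15% SDS gel; immunoblot with acetyl-H4 (1:1000) and total H4 (1:4000) antibodies, 3 h RT, HRP secondary 2 h, enhanced chemiluminescence detection.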

Histone deacetylase 2 = Histone deacetylase 2 (Homo sapiens, UniProt Q92769); assay: Inhibition of His-tagged HDAC2 expressed in Sf9 cells by fluorescence-based assay
[4] = Toxicity against Sprague-Dawley rat neuronal cells at 50 uM; type: cell-based
neuronal [5] = assay: Protection against HCA-induced oxidative stress in Sprague-Dawley rat neuronal cells by MTT assay; type: functional, cell-based; outline: as §1

Chain of Histone deacetylase 2 (Q92769 whole entry): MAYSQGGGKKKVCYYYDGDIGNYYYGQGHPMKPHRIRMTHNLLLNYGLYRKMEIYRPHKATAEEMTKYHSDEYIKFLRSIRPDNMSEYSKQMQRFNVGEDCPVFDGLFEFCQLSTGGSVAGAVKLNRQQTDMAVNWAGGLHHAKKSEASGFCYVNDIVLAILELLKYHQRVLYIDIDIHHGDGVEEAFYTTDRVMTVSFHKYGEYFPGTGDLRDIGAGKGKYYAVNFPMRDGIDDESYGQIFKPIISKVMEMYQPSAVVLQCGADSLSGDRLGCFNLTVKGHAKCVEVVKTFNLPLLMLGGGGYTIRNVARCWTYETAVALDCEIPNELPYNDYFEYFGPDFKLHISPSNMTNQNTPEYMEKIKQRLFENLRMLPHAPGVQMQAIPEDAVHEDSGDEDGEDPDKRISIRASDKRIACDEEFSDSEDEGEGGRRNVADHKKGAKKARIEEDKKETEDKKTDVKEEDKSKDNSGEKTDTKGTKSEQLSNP
Chain of Histone deacetylase 1 (Q13547 whole entry): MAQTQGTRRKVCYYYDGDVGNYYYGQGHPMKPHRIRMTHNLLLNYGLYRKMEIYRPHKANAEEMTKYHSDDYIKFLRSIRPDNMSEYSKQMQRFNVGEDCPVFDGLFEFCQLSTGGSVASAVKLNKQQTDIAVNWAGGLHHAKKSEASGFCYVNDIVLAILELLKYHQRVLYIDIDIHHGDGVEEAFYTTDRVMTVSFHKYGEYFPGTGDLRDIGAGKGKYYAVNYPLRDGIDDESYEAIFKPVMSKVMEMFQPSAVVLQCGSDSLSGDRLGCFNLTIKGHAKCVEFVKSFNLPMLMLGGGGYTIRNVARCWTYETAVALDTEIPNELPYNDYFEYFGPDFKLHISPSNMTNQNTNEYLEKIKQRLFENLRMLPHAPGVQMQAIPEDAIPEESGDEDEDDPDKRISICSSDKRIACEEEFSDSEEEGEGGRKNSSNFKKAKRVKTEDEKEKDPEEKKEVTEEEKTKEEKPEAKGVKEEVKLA

Row | Structure (SMILES) | IC50 [1] | IC50 (Histone deacetylase 1) | IC50 (Histone deacetylase 8) | IC50 [2] | Activity (neuronal [3]) | Activity (Primary neuron) | IC50 (Histone deacetylase 2) | Activity [4] | Activity (neuronal [5])
1 | CN(C)c1ccc(C(=O)NCCCCCNC(=O)CS)cc1 | 1540 nM | 1080 nM | 10200 nM | 114 nM | – | – | – | – | –
2 | CN(C)c1ccc(C(=O)NCCCCCCNC(=O)CS)cc1 | 3430 nM | 1430 nM | 19100 nM | 482 nM | Active | Active | 4640 nM | – | –
3 | CN(C)c1ccc(C(=O)NCCCCNC(=O)CS)cc1 | 29700 nM | 11900 nM | > 30000 nM | 620 nM | – | – | > 30000 nM | – | –
4 | N[C@@H](Cc1c[nH]c2ccccc12)C(=O)Nc1ccccc1-c1ccc(NC(=O)CCCCCCC(=O)NO)cc1 | 28.3 nM | 26.7 nM | 1720 nM | 5.4 nM | – | – | 167 nM | – | –
5 | O=C(CCCCCCC(=O)Nc1nc(-c2cccc([N+](=O)[O-])c2)cs1)NO | 11.1 nM | 8.5 nM | 4090 nM | 3.7 nM | – | – | 113 nM | – | –
6 | N[C@@H](Cc1ccc(O)cc1)C(=O)Nc1ccccc1-c1ccc(NC(=O)CCCCCCC(=O)NO)cc1 | 42.1 nM | 36.9 nM | 2060 nM | 9 nM | – | – | 205 nM | – | –
7 | O=C(CS)NCCCCCCNC(=O)Nc1ccccc1 | > 30000 nM | 10800 nM | 13900 nM | 2010 nM | – | inactive | > 30000 nM | Non-toxic | Dose-dependent effect
8 | CN(C)c1ccc(C(=O)NCCCNC(=O)CS)cc1 | 8780 nM | 5260 nM | 12300 nM | 216 nM | – | inactive | > 30000 nM | Non-toxic | Dose-dependent effect
9 | O=C(CCCCCNC(=O)NC12CC3CC(CC(C3)C1)C2)NO | 173 nM | 152 nM | 3410 nM | 102 nM | – | – | 1050 nM | – | –
10 | O=C(CS)NCCCCCC(=O)Nc1cccc2cccnc12 | 10700 nM | 3220 nM | 6120 nM | 95.3 nM | Active | Active | 7380 nM | – | –
11 | CN(C)c1ccc(CNC(=O)NCCC(=O)NO)cc1 | 178 nM | 130 nM | 1050 nM | 45.5 nM | – | – | 492 nM | – | –
12 | CN(C)c1ccc(NC(=O)NCCCCCCC(=O)NO)cc1 | 176 nM | 209 nM | 1740 nM | 34.5 nM | – | – | 647 nM | – | –
